Source: PubChem
UPR CHOP act: apoptotic UPR (CHOP) activation | activation, % at 10 µM | AID 449763 | hit rate 0.34% among 330,000 | CHO-CHOP luciferase reporter, luminescence; percent of tunicamycin response over DMSO baseline;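 active = at 10 µM dose, activation of 40% or more, normalized to positive control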
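System: CHO CHOP reporter cells. Amount: 500 cells per well. Buffer or medium: F12 medium, 10% FBS. Compound dosing: one dose, 10 µM in 0.5% DMSO. Incubation: 6 h compound exposure at 37 °C after overnight seeding. Technique: Steady-Glo luciferase luminescence. Benchmarks: tunicamycin and DMSO controls.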
NOD2 RIPK2 PPI: NOD2-RIPK2 protein interaction inhibition; AID 624267; hit rate 0.38% among 360,000; CHO BLA complementation NOD2-RIPK2, CCF4 ratio; O43353; inhibition, % at 4.98 µM; in the data active = inhibition above about 21%
TLR4 MyD88 comp: inhibitors of human TLR4-MyD88 binding | O00206+Q99836 | hit rate 0.18% among 200,000 | AID 861 | HeLa CL3-4 TLR4/MyD88 BLA complementation, FRET ratio | inhibition, % at 8.4 µM; in the data active = inhibition above about 25%
Target sequence (O00206 whole entry, looked up): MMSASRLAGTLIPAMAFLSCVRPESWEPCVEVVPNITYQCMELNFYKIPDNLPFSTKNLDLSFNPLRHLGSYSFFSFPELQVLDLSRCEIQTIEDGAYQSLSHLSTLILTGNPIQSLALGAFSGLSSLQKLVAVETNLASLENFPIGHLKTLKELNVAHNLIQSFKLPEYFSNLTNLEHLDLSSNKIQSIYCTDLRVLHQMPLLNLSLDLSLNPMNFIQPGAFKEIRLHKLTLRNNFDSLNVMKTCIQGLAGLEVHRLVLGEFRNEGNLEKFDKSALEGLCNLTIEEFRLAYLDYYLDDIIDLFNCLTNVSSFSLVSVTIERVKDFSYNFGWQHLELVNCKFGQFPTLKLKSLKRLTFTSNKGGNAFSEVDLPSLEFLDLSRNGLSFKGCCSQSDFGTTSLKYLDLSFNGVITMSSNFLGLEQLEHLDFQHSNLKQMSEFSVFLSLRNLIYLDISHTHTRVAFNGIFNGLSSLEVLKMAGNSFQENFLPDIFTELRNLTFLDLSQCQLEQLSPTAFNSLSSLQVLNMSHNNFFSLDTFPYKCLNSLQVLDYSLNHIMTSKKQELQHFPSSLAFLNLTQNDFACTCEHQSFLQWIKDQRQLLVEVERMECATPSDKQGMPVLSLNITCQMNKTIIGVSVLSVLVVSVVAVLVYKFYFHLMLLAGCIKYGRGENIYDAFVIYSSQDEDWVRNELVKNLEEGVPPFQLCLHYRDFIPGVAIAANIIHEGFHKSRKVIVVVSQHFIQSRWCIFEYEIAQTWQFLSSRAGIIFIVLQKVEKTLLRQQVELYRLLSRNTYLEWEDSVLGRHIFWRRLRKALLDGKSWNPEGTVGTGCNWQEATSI
Target sequence (Q99836 whole entry, looked up): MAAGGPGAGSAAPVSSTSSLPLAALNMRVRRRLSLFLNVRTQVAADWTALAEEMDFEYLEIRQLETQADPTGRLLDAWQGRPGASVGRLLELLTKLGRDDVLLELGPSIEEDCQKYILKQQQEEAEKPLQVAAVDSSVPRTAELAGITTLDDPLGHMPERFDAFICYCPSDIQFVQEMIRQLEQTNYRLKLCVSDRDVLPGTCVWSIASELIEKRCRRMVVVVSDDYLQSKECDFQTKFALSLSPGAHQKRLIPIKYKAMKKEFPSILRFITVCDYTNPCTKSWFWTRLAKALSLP
CHOP inhibitor: CHOP inhibition in unfolded protein response; hit rate 3.8% among 220,000; CHO-K1 CHOP-promoter luciferase, tunicamycin-induced, 15-18 h; inhibition, % at 10 µM;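 active = compounds that reduced the stress-induced luciferase reporter signal by more than about 70% of percent inhibition, limit read from the data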
TLR9-MyD88 inh: TLR9-MyD88 interaction inhibition. AID 504734. Q9NR96+Q99836. inhibition, % at 4.98 µM. hit rate 0.21% among 340,000. CHO BLA complementation TLR9-MyD88, CCF4 FRET ratio;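 active = inhibition above the mean over all tested compounds plus 3 SD, cut at about 21% in these data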
UPR XBP1 act: activators of adaptive arm of unfolded protein response (XBP1); CHO-XBP1 luciferase reporter, IRE1-XBP1 UPR activation, luminescence; percent of tunicamycin response, DMSO as zero; hit rate 0.33% among 330,000; activation, % at 20 µM;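 active = versus positive control, 20 µM dose yields 30% or more activation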
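incubation = overnight seeding at 37 °C, 6 h compound treatment at 37 °C | assay system = CHO-XBP1 cells stably carrying IRE1-XBP1-driven luciferase reporter | input = 1000 cells per well | detection = luciferase luminescence | dosing = single point, 20 µM final compound, 1% DMSO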
NOD2 RIPK2 conf: NOD2-RIPK2 interaction inhibition confirmed; AID 624370; shares compounds with NOD2 RIPK2 PPI; inhibition, % at 4.98 µM; CHO cells, NOD2-RIPK2 BLA complementation, CCF4 FRET; hit rate 70% among 1,200;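 active = mean inhibition across replicates above a set limit taken from the earlier primary screen, cut at about 21% in these data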
NOD2 BLA counter: counter-screen for NOD2-RIPK2 interaction inhibitors: BLA reporter; shares compounds with NOD2 RIPK2 PPI; CHO BLA reporter, CCF4 FRET ratio, counterscreen; inhibition, % at 4.98 µM; hit rate 57% among 1,200;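 active = mean inhibition above the low-control mean inhibition plus three low-control SD, cut at about 11% in these data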
Large screens that a line does not name were inactive (follow-up assays come after a bar, where shown). The sample as a whole holds a higher share of hits than the screen did.

Cc1[nH]nc(C(F)(F)F)c1N=NN1CCOCC1	NOD2 RIPK2 PPI 44 (no result: UPR CHOP act, TLR4 MyD88 comp, CHOP inhibitor, UPR XBP1 act) | NOD2 RIPK2 conf inactive | NOD2 BLA counter inactive
Cc1cc2nc(CN(C)C(=O)C3CCC(=O)N(C4CCCC4)C3)[nH]c2cc1C (configuration not stated)	none (no result: UPR CHOP act, TLR4 MyD88 comp, CHOP inhibitor, UPR XBP1 act)
CC(C)[C@@H]1NC(=O)[C@H](CCCCN)NC(=O)[C@@H](Cc2c[nH]c3ccccc23)NC(=O)[C@H](Cc2ccc(O)cc2)NC(=O)[C@H](C)N(C)C(=O)[C@H](Cc2ccccc2)NC1=O	none (no result: UPR CHOP act, NOD2 RIPK2 PPI, TLR4 MyD88 comp, TLR9-MyD88 inh, UPR XBP1 act)
Cc1ccc(C(=O)/C=C/c2cn(CC(O)CN3CCOCC3)c3ccccc23)cc1 (configuration not stated)	NOD2 RIPK2 PPI 23 (no result: UPR CHOP act, UPR XBP1 act) | NOD2 RIPK2 conf 36 | NOD2 BLA counter 35
C[C@H](NC(=O)C1CCN(S(=O)(=O)c2ccccc2)CC1)C(=O)NC1CC1	none (no result: UPR CHOP act, TLR4 MyD88 comp, CHOP inhibitor, UPR XBP1 act)
CC(=O)Nc1ccc(Sc2ccc([N+](=O)[O-])o2)cc1	NOD2 RIPK2 PPI 29 (no result: UPR CHOP act, TLR4 MyD88 comp, CHOP inhibitor, UPR XBP1 act) | NOD2 RIPK2 conf 47 | NOD2 BLA counter 16
CCOc1ccc(C(=O)/C=C/c2cn(CN3CCN(C)CC3)c3ccccc23)cc1	NOD2 RIPK2 PPI 26 | NOD2 RIPK2 conf 24 | NOD2 BLA counter 37
O=C1c2cccc3c([N+](=O)[O-])ccc(c23)C(=O)N1O	NOD2 RIPK2 PPI 21 (no result: TLR4 MyD88 comp, CHOP inhibitor) | NOD2 RIPK2 conf inactive | NOD2 BLA counter 12
COc1ccccc1C(=O)n1nc(-c2ccccc2)nc1NCc1ccco1	NOD2 RIPK2 PPI 30 | NOD2 RIPK2 conf inactive | NOD2 BLA counter 16
COc1ccc(C(CNC(=O)CN2C(=O)NC(C)(c3ccc4ccccc4c3)C2=O)N2CCCC2)cc1 (configuration not stated)	none (no result: UPR CHOP act, TLR4 MyD88 comp, CHOP inhibitor, UPR XBP1 act)
COc1cc(/C=C2/C(=N)N3C(=NC2=O)SN=C3S(C)(=O)=O)ccc1OS(=O)(=O)c1ccc(C)cc1	NOD2 RIPK2 PPI 23 (no result: TLR4 MyD88 comp, CHOP inhibitor) | NOD2 RIPK2 conf inactive | NOD2 BLA counter inactive
COC(=O)C1(C)CCCC2(C)C1CCC13OCC(CC21)C(O)(C(C)C)C3O (configuration not stated)	none (no result: UPR CHOP act, TLR4 MyD88 comp, CHOP inhibitor, UPR XBP1 act)
O=C1C=CC(n2cc(F)c(=O)[nH]c2=O)O1 (configuration not stated)	none (no result: UPR CHOP act, TLR4 MyD88 comp, CHOP inhibitor, UPR XBP1 act)
COC(=O)c1ccc(CNc2ccc(C(C)=O)cc2)cc1	none (no result: UPR CHOP act, TLR4 MyD88 comp, CHOP inhibitor, TLR9-MyD88 inh, UPR XBP1 act)
Cc1ccc(C(=O)c2sc3nsc(C)c3c2N)cc1	NOD2 RIPK2 PPI 24 | NOD2 RIPK2 conf 23 | NOD2 BLA counter 26
C#CCOCCOCCOCCNc1nc(N2CCN(C(=O)[C@H](C(C)C)n3cc(CCO)nn3)CC2)nc(N2CCN(C(=O)[C@H](C)n3cc(CCCN=C(N)N)nn3)CC2)n1	none (no result: UPR CHOP act, TLR4 MyD88 comp, CHOP inhibitor, UPR XBP1 act)
COc1ccccc1/C=C(/NC(=O)c1ccc(Cl)cc1Cl)C(=O)O	NOD2 RIPK2 PPI 32 | NOD2 RIPK2 conf inactive | NOD2 BLA counter inactive
